Measurements of several laboratories.
Target: Eukaryotic translation initiation factor 2-alpha kinase 3 (EIF2AK3, Homo sapiens, UniProt Q9NZJ5)
One construct used (Q9NZJ5 30-1116): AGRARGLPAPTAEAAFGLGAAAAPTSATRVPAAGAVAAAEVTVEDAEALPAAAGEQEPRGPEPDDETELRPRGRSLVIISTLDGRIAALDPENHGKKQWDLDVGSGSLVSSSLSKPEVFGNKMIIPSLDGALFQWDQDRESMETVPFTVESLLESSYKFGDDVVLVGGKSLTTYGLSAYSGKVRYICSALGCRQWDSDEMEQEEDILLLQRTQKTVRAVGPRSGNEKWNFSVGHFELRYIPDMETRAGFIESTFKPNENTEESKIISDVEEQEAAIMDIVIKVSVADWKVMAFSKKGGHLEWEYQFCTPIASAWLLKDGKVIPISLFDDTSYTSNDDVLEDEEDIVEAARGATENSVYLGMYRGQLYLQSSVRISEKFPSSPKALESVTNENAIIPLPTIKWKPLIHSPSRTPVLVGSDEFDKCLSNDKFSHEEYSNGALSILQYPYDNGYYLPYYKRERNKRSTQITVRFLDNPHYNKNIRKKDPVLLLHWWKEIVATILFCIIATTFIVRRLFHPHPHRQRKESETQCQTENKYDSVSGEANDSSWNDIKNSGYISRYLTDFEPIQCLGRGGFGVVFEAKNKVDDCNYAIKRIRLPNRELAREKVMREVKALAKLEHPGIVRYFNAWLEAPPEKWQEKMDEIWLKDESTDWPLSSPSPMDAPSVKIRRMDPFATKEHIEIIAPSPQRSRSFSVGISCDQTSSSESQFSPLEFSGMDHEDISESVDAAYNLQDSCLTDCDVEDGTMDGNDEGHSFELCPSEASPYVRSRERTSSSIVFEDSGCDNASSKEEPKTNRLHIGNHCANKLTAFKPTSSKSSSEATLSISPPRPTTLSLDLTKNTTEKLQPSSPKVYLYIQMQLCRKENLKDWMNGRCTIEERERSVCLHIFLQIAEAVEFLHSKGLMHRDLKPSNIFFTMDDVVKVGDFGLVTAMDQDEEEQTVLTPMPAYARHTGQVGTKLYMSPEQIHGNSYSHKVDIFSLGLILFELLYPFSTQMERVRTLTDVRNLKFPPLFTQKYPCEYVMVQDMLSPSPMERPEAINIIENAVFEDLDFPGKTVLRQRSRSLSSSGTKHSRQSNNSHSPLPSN

Structure (SMILES) | effect on | mode | technique | tested at | measurement | result
Cc1cc(NC(=O)c2cccc3cc(-c4cccc5[nH]nc(N)c45)ccc23)ccc1F | enzyme activity | inhibitor |  | 0.1 µM | activity vs control | 94%
CNC(=O)c1cc2c(Oc3ccc(NC(=O)C4(C(=O)Nc5ccc(F)cc5)CC4)cc3)ccnc2cc1OC | enzyme activity | inhibitor | radiometric | 1 µM | inhibition | 73%
COc1cccc2c(NCc3ccccc3)nc(-n3c(N)nc4ccccc43)nc12 | target engagement in cells | inhibitor | chemoproteomics | 20 mM | inhibition | -7.4%
Cc1ccc(C(=O)NCc2ccsc2)cc1C#Cc1cn(C(C)C)c2ncnc(N)c12 | enzyme activity | inhibitor |  | 1 µM | activity vs control | 82%
Cc1ccc(NC(=O)c2ccc(C)c(C(F)(F)F)c2)cc1C#Cc1nn(C2CCC(O)CC2)c2ncnc(N)c12 (stereo not drawn) | cell-free assay |  |  | 10 µM | remaining signal | 39%
COc1cc(Nc2cnc(C#N)c(O[C@H](C)CN(C)C)n2)ncc1-c1cnn(C)c1 | enzyme activity | inhibitor | radiometric | 1 µM | remaining activity | 101%
Cc1cnc(NC2CCOCC2)nc1-n1cnc(C(=O)NC(CN)c2cc(F)cc(Cl)c2)c1 (stereo not drawn) | enzyme activity | inhibitor | radiometric | 1 µM | remaining activity | 101%
CC(C)(C)c1nc(-c2cccc(NS(=O)(=O)c3c(F)cccc3F)c2F)c(-c2ccnc(N)n2)s1 | enzyme activity | inhibitor | radiometric | 1 µM | remaining activity | 4%
FC(F)(F)Oc1cccc(-c2cnc3ccc(-c4ccncc4)nn23)c1 | enzyme activity | inhibitor | radiometric | 1 µM | activity vs control | 74%
CN1CC(Oc2cnc(C#N)cc2-c2ccn3nc(NC(=O)C4CC4)cc3c2)C1 | enzyme activity | inhibitor |  | 1 µM | inhibition | 0%
CCCCNc1ncc2c(-c3ccc(F)cc3)nn(C[C@H]3CC[C@H](N)CC3)c2n1 | target engagement in cells | inhibitor | chemoproteomics | 20 mM | inhibition | 17%
CC/C(=N\NC(=O)NCc1cccc(O)c1)c1ccc(O)c(C)c1O | enzyme activity | inhibitor |  | 0.1 µM | inhibition | 4.2%
CC(C)(C)c1nc2c(s1)c1nc(N)ncc1c1ccc(NS(=O)(=O)c3c(F)cccc3F)c(F)c12 | enzyme activity | inhibitor | radiometric | 1 µM | remaining activity | 47%
COc1cc(/C=C/C(=O)CC(=O)/C=C/c2ccc(O)c(OC)c2)ccc1O | enzyme activity | inhibitor |  | 1 µM | activity vs control | 95%
CCN(CC)c1ccc(C2=NNC(=O)CC2C)cc1[N+](=O)[O-] (stereo not drawn) | enzyme activity | inhibitor |  | 10 µM | remaining activity | 110%
